What all share (type): cell-based
For experiment [1], the target named is T1, E3 ubiquitin-protein ligase Mdm2/Histone deacetylase 1 (Homo sapiens) (UniProt Q00987+Q13547). The experiment in a line: PROTAC activity at MDM2/HDAC1 in human HCT-116 cells assessed as decrease in HDAC1 abundance by measuring remaining activity at 10 uM measured after 24 hrs by Western blot analysis (reference value: 100%). Put shortly:
(§1)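 HCT116 cells seeded in six-well plates for 24 h, then exposed 24 h to compound (0.01–10 μM) or DMSO in fresh medium. Lysis in Tris-HCl/NaCl/NP-40/Triton X-100 with protease inhibitor. Bradford-normalised 30 μg protein per lane. Quantitative Western blot used specific HDAC1, HDAC2, HDAC3, LSD1 or Sin3a antibodies with IRDye secondaries. Abundance compared with DMSO, n = 2 replicates.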

Experiment [2] has as its target T2, Paired amphipathic helix protein Sin3a (Homo sapiens) (UniProt Q96ST3).
T2 sequence (whole entry): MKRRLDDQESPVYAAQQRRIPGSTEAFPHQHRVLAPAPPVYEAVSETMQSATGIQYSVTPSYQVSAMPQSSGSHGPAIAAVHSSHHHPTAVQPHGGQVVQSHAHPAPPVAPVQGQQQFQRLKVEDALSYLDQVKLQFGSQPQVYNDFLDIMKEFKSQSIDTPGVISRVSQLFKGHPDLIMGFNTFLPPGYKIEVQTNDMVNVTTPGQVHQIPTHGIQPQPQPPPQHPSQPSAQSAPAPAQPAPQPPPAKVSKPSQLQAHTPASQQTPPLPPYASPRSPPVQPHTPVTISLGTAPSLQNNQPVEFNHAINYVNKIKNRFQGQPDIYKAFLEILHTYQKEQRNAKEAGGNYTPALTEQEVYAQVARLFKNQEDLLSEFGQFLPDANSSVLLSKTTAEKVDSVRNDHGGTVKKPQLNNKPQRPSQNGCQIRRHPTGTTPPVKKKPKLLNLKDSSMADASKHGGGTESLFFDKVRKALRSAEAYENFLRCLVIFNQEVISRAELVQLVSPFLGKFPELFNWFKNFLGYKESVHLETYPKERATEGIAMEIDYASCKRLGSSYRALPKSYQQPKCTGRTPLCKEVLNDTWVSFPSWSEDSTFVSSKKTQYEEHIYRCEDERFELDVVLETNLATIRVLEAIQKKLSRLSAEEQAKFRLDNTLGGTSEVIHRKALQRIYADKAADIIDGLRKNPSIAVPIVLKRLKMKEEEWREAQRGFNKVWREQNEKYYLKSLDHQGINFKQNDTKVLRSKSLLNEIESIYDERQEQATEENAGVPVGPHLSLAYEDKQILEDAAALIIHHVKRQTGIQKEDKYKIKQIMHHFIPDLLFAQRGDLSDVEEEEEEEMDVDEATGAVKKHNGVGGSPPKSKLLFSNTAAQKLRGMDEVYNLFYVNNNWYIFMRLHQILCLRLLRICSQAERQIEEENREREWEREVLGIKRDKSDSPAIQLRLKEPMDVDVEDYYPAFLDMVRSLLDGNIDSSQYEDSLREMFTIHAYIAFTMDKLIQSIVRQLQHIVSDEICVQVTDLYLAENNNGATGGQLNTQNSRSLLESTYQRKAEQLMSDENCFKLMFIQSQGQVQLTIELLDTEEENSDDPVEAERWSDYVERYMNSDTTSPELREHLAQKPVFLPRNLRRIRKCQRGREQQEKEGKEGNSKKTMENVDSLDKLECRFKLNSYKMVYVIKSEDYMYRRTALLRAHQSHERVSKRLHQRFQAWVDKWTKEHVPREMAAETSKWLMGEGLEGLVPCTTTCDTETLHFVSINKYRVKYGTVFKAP
The experiment in a line: Induction of SIN3A degradation in human HCT-116 cells assessed as reduction in SIN3A abundance by measuring remaining activity at 0.05 uM measured after 24 hrs by Western blot analysis (reference value: 100%). The essentials:
as §1
(In general: In western blotting, separated proteins are transferred to a membrane and probed.)

Experiment [3] has as its target T3, E3 ubiquitin-protein ligase Mdm2/Histone deacetylase 2 (Homo sapiens) (UniProt Q00987+Q92769). Description: PROTAC activity at MDM2/HDAC2 in human HCT-116 cells assessed as decrease in HDAC2 abundance by measuring remaining activity at 1 uM measured after 24 hrs by Western blot analysis (reference value: 100%). Put shortly:
as §1

Experiment [4] concerns the target T2, Paired amphipathic helix protein Sin3a (Homo sapiens). Description: Induction of SIN3A degradation in human HCT-116 cells assessed as reduction in SIN3A abundance by measuring remaining activity at 0.025 uM measured after 24 hrs by Western blot analysis (reference value: 100%). The essentials:
as §1

The target of experiment [5] is T1, E3 ubiquitin-protein ligase Mdm2/Histone deacetylase 1 (Homo sapiens). Description: PROTAC activity at MDM2/HDAC1 in human HCT-116 cells assessed as induction of HDAC1 degradation by Western blot analysis. The settings on record: dose 0.01-10 µM.
Experiment [6] concerns the target T3, E3 ubiquitin-protein ligase Mdm2/Histone deacetylase 2 (Homo sapiens). Description: PROTAC activity at MDM2/HDAC2 in human HCT-116 cells assessed as decrease in HDAC2 abundance by measuring remaining activity at 0.1 uM measured after 24 hrs by Western blot analysis (reference value: 100%). Put shortly: as §1
The target in experiment [7] is T4, E3 ubiquitin-protein ligase Mdm2/Histone deacetylase 3 (Homo sapiens) (UniProt Q00987+O15379). Description: PROTAC activity at MDM2/HDAC3 in human HCT-116 cells assessed as reduction in HDAC3 abundance by measuring remaining activity at 0.5 uM measured after 24 hrs by Western blot analysis. The essentials: (§2)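 HCT116 cells in DMEM with 10% FBS and glutamine/penicillin/streptomycin at 37 °C, 5% CO2. Seeded 4 × 10^5 cells/well, after 24 h treated 24 h with DMSO or compound in fresh medium. Lysed in Tris-HCl/NaCl/NP-40/Triton X-100 buffer with protease inhibitor, Bradford-quantified, 30 μg protein per lane. Quantitative Western blot with specific HDAC1/2/3 antibodies, IRDye secondaries, infrared imaging, versus DMSO. n = 2 replicates.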

Experiment [8] has as its target T4, E3 ubiquitin-protein ligase Mdm2/Histone deacetylase 3 (Homo sapiens). Description: PROTAC activity at MDM2/HDAC3 in human HCT-116 cells assessed as reduction in HDAC3 abundance by measuring remaining activity at 0.25 uM measured after 24 hrs by Western blot analysis. The essentials: as §2
The target in experiment [9] is T1, E3 ubiquitin-protein ligase Mdm2/Histone deacetylase 1 (Homo sapiens). The experiment in a line: PROTAC activity at MDM2/HDAC1 in human HCT-116 cells assessed as decrease in HDAC1 abundance by measuring remaining activity at 0.05 uM measured after 24 hrs by Western blot analysis (reference value: 100%). Put shortly: as §1
In experiment [10] the target is T3, E3 ubiquitin-protein ligase Mdm2/Histone deacetylase 2 (Homo sapiens). Description: PROTAC activity at MDM2/HDAC2 in human HCT-116 cells assessed as decrease in HDAC2 abundance by measuring remaining activity at 10 uM measured after 24 hrs by Western blot analysis (reference value: 100%). The essentials: as §1
Experiment [11] deals with Lysine-specific histone demethylase 1A (Homo sapiens) (UniProt O60341). The experiment in a line: Induction of LSD1 degradation in human HCT-116 cells assessed as reduction in LSD1 abundance by measuring remaining activity at 1 uM measured after 24 hrs by Western blot analysis (reference value: 100%). The essentials:
as §1

Experiment [12] has the same target. Description: Induction of LSD1 degradation in human HCT-116 cells assessed as reduction in LSD1 abundance by measuring remaining activity at 0.05 uM measured after 24 hrs by Western blot analysis (reference value: 100%). Put shortly:
as §1

The structures appear in SMILES notation.

Here are results for 1 compound from ChEMBL document CHEMBL5357024, “MDM2 Antagonist Idasanutlin Reduces HDAC1/2 Abundance and Corepressor Partners but Not HDAC3” (ACS Med Chem Lett, 2024).

T1 sequence (Q00987 whole entry, looked up): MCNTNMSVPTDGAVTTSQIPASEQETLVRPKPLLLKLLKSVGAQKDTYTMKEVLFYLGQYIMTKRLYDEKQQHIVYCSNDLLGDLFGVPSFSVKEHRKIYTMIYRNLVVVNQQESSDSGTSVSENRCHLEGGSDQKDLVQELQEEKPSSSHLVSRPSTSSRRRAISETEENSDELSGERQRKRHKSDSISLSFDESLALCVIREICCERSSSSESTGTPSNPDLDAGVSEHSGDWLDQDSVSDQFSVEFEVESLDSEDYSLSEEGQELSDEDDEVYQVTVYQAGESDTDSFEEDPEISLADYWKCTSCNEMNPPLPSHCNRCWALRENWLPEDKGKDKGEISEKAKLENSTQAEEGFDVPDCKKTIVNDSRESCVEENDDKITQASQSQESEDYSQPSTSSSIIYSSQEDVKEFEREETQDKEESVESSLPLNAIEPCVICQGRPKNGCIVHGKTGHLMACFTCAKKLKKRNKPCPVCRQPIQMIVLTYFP
T1 sequence (Q13547 whole entry, looked up): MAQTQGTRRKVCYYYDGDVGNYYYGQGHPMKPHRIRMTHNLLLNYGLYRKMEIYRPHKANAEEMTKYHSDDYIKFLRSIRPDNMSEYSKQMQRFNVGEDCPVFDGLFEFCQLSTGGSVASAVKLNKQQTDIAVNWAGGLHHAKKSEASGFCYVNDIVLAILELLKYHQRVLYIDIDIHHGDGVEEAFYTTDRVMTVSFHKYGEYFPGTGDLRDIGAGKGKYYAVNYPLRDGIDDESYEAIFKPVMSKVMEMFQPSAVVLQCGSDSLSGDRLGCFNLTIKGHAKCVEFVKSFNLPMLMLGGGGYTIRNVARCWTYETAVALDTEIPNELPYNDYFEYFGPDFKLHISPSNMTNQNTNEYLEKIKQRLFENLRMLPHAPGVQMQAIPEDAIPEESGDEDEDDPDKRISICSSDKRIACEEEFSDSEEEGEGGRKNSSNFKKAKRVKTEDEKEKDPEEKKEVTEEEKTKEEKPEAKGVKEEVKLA
T3 sequence (Q00987 whole entry, looked up): as the sequence (Q00987 whole entry, looked up) above
T3 sequence (Q92769 whole entry, looked up): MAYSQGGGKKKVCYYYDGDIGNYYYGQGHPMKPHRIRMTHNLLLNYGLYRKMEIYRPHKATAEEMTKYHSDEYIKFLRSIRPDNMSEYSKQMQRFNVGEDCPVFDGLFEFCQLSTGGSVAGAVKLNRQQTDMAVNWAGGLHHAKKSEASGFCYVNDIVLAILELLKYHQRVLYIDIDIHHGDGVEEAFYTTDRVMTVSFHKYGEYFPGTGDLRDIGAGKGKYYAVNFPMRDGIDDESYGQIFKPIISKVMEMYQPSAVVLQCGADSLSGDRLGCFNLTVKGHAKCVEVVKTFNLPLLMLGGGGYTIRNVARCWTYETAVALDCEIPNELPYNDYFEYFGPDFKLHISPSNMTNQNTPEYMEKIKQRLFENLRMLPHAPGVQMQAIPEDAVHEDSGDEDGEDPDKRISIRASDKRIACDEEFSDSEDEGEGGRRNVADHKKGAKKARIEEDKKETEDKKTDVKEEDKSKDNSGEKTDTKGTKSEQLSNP
T4 sequence (O15379 whole entry, looked up): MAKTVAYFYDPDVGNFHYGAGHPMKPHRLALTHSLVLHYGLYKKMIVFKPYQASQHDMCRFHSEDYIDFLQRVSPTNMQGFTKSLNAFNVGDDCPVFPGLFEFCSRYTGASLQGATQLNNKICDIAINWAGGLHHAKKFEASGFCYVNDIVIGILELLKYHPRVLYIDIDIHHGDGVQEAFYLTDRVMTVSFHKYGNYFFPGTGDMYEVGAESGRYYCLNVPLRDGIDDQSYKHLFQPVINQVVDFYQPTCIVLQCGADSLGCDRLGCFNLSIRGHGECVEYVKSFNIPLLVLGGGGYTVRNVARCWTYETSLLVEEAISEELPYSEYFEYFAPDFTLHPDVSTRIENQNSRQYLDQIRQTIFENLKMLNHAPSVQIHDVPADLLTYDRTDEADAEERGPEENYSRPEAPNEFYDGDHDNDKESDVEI
T4 sequence (Q00987 whole entry, looked up): as the sequence (Q00987 whole entry, looked up) above

With `COc1cc(C(=O)NCCOCCOCCOCCOCCC(=O)Nc2ccc(C(=O)Nc3ccccc3N)cc2)ccc1NC(=O)[C@@H]1N[C@@H](CC(C)(C)C)[C@](C#N)(c2ccc(Cl)cc2F)[C@H]1c1cccc(Cl)c1F`, the Activity in experiment [1] is 36%; in experiment [2], 103%; in experiment [3], 69%; in [4] it was 100%; in experiment [5] it was “Dose-Dependent Effect”; in experiment [6], 92%. The Activity in experiment [7] worked out at 106%; in experiment [8] it was 102%; in experiment [9], 88%; in experiment [10] it was 54%; in experiment [11] it was 81%; in experiment [12], 95%.
